Laboratory results taken from ChEMBL document CHEMBL1275382, “Synthesis and SAR studies of chiral non-racemic dexoxadrol analogues as uncompetitive NMDA receptor antagonists” (Bioorg Med Chem, 2010).

Experiments:
[1] = target: Sigma non-opioid intracellular receptor 1 (Homo sapiens, UniProt Q99720); test: Binding affinity to sigma1 receptor
Procedure, shortened: (§1)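 Radioligand competition binding with at least six test-compound concentrations, each run in triplicate. Incubations were stopped by rapid filtration through filters presoaked 2 h in 0.5% aqueous polyethylenimine, and bound radioactivity was counted by solid scintillation. IC50 came from non-linear regression and Ki from the Cheng–Prusoff equation. Values are mean ± SEM of three independent experiments.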

[2] = Binding affinity to sigma2 receptor; procedure, shortened: as §1
[3] = Binding affinity to NMDA receptor ifenprodil binding site; procedure, shortened: as §1

Sequence of Sigma non-opioid intracellular receptor 1 (Q99720 whole entry): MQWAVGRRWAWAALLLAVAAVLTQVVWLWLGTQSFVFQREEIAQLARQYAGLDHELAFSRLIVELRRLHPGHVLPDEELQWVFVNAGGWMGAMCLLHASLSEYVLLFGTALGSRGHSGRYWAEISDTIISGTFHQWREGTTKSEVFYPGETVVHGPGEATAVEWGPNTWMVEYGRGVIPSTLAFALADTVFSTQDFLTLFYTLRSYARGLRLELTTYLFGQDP

SMILES | Ki [1] | Ki [2] | Ki [3]
FC1(F)CCNC(C2COC(c3ccccc3)(c3ccccc3)O2)C1 (racemic) | > 0.8 µM | > 1 µM | > 1 µM
FC1CCNC(C2COC(c3ccccc3)(c3ccccc3)O2)C1 (racemic) | > 0.8 µM | > 1 µM | > 1 µM
c1ccc(C2(c3ccccc3)OCC(C3CCCCN3)O2)cc1 (racemic) [DIOXADROL] | > 0.8 µM | > 1 µM | > 1 µM
OC1CCNC(C2COC(c3ccccc3)(c3ccccc3)O2)C1 (racemic) | > 0.8 µM | > 1 µM | > 1 µM
O=C1CCNC(C2COC(c3ccccc3)(c3ccccc3)O2)C1 (racemic) | > 0.8 µM | > 1 µM | > 1 µM
